Screening data from PubChem.
Sampled rows, rich in hits. Any-hit rate of the full collection: about 1.3%.
RAD54 inh: inhibitors of human RAD54 branch migration, primary screen, biochemical, fluorescence, single point; DNA repair and recombination protein RAD54-like (Homo sapiens), Q92698; RAD54 Holliday junction branch migration, FAM/BHQ fluorescence; inhibition, % at 10.4 µM; actives 0.14% (n = 360,000);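 active = mean normalized replicate activity at least 40 and at least half of replicates scoring 40 or more; inconclusive = only one of the two criteria met; inactive = mean below 40 and under half of replicates reaching 40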;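 also: 0% = median of neutral control wells and 100% = median of positive control wells; inhibitors cause a drop in the FAM fluorescence signal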
CASP6 VEID inh: human caspase-6 inhibitors, primary screen, biochemical, VEID-R110 fluorescence, single point, set 2 | P55212 | AID 686996, 2013 | inhibition, % at 12.5 µM | purified caspase-6, Z-VEID-R110 cleavage fluorescence | actives 0.53% (n = 350,000);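 active = mean inhibition across replicates at least about 35%, with every replicate also reaching that limit, limit read from the data; inconclusive = only one of the two criteria met; inactive = neither criterion met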;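 also: 0% = median of neutral control wells and 100% = no fluorescence left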
Target sequence (P55212 24-179 limits assumed): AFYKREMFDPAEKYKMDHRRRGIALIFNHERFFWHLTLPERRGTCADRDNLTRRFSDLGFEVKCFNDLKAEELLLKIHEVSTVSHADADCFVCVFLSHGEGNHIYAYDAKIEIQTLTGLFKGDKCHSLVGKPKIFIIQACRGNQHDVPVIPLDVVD
Target sequence (P55212 194-293 limits assumed): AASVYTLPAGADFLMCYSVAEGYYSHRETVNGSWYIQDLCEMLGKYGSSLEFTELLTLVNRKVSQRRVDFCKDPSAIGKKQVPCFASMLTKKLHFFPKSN
AF4-AF9 inh: inhibitors of AF4 peptide binding to AF9, primary screen, biochemical, AlphaScreen, biotin-AF4 peptide, FLAG-AF9, single point. AID 651704, 2012. actives 0.47% (n = 350,000). inhibition, % at 10 µM. Protein AF-9 (Homo sapiens), P42568;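 active = every replicate reaching a set inhibition limit, whatever the replicate mean, cut at about 25% in these data; inconclusive = mean inhibition reaches that limit but some replicates miss it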;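 also: 0% = plate neutral control median and 100% = total signal loss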
RAD52 inh: RAD52 DNA annealing inhibitors, primary screen, biochemical, FRET, single point, set 2; recombinant RAD52 DNA annealing, FRET fluorescence; actives 0.46% (n = 360,000); inhibition, % at 18.7 µM; DNA repair protein RAD52 homolog (Homo sapiens), P43351;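 active = every replicate showing at least 50% inhibition; inconclusive = mean inhibition at least 50% but not in every replicate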
S100A4 MyoIIA: inhibitors of S100A4-myosin IIA peptide binding, primary screen, biochemical, fluorescence polarization, TAMRA-MyoIIA peptide; Protein S100-A4 (Homo sapiens), P26447; inhibition, % at 10.7 µM; actives 0.14% (n = 360,000);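 active = mean inhibition of at least 70% across replicates, with every replicate also reaching that level; inconclusive = mean inhibition reaches 70% but some replicates fall short; inactive = mean inhibition below 70%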
Target sequence (P26447 whole entry, looked up): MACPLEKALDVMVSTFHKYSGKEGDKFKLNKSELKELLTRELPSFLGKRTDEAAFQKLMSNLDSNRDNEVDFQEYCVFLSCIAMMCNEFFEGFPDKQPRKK
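Compound dosing: one dose per compound; test system: human S100A4 monomer with TAMRA-labelled myosin IIA peptide; probe or stimulus: TAMRA-labelled myosin IIA heavy-chain peptide probe, 5 nM; medium: HEPES buffer with Ca2+, pH 7.2; schedule: 5 min incubation before reading; benchmarks: neutral control DMSO, positive control TFP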
XiGFP reactiv: activators of inactive X chromosome reactivation, primary screen, imaging, XiGFP fibroblasts, GFP high-content imaging, set 2; XiGFP mouse fibroblasts, % GFP-positive cells imaging, 3 d; cells co-treated with 5-aza-dC sensitizer; scaled so ellipticine positive control = 100%; activation, % at 7.58 µM; actives 0.055% (n = 360,000); AID 743238, 2013;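 active = mean normalized replicate activation at least 10% and every replicate at or above 10%; inconclusive = only one of the two criteria met; inactive = mean below 10% and not all replicates reach 10%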;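 also: 0% = median of on-plate neutral control wells and 100% = ellipticine 6 µM median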
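System: 68-5-11 XiGFP fibroblast line; Timing: 3 days compound exposure; Compound dosing: one concentration, pinned; Benchmarks: positive control ellipticine, 6 µM final; Buffer or medium: DMEM containing 5-aza-dC.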
* hit, by the source's call; i = inactive; ? = inconclusive; . = not tested or not shown; + = active, no number; ! = a repeat was not active.

SMILES	RAD54 inh	CASP6 VEID inh	AF4-AF9 inh	RAD52 inh	S100A4 MyoIIA	XiGFP reactiv
COCC(=O)Nc1ccc2c(c1)C(=O)N(C)[C@@H]1CC[C@H](CC(=O)NCC(F)(F)F)O[C@H]1CO2	0	0	-1	-4	11	0
CS(=O)(=O)N(CCc1ccccc1)CC(=O)NCc1ccncc1	9	-2	.	-9	-2	.
COCCn1c(SCC(=O)Nc2ccccc2F)nc2c([nH]c3ccccc32)c1=O	-11	-3	-1	-19	-4	0
CC1CC(C)CN(C(=O)COC(=O)c2ccc([N+](=O)[O-])o2)C1 (stereo not given)	-6	22	-20	-10	5	0
CCCN(CCC)CCNC(=O)c1cc2c(=O)n(C)c3ccccc3c2n1C	55*	-2	-4	26	1	0
COc1cccc(C(=O)OCC(=O)NC23CC4CC(CC(C4)C2)C3)c1	-6	-1	-1	-8	-2	0
N=C1/C(=C\c2coc3ccccc3c2=O)C(=O)N=C2SC(c3ccncc3)=NN12	-58	41*	-4	-239	-12	0
CCCCNC(=O)O[C@@H]1C[C@@H]2CCN3C(=O)CCC[C@H]([C@H]1CC)[C@H]23	-4	-2	94*	-16	-1	0
C[C@@H]1CN([C@H](C)CO)S(=O)(=O)c2ccc(-c3cccnc3)cc2O[C@@H]1CN(C)C(=O)CC1CC1	12	2	-10	15	108*	-1
CC(=Nc1ccccc1)c1sc2ccccc2c1O	-3	7	26*	-90	-7	.
CCC(=O)Nc1ccc2c(c1)C(=O)N(C)C[C@H](OC)[C@@H](C)CN(CC1CC1)[C@@H](C)CO2	3	0	-1	-3	-5	0
C[C@H](CO)N1C[C@H](C)[C@H](CN(C)C)OCCCC[C@H](C)Oc2ccc(NC(=O)Cc3ccccc3)cc2C1=O	1	-1	-4	3	4	-1
Cc1ccc(S(=O)(=O)Nc2ccc3c(c2)C(=O)N([C@@H](C)CO)C[C@@H](C)[C@@H](CN(C)S(=O)(=O)c2cn(C)cn2)OCCCC[C@@H](C)O3)cc1	3	-1	4	-40	133*	0
COCC(=O)N1[C@H](CO)[C@@H]2c3ccccc3N(C(=O)c3ccncc3)C[C@@H]21	-2	5	-1	-4	4	0
CN(C)C(=O)c1cccc(-c2ccccc2[C@H]2[C@@H](C#N)N(C(=O)C3CCC3)[C@H]2CO)c1	.	-2	0	3	7	0
CCOCCCNC(=S)Nc1ccc2nc(N3CCOCC3)cc(C)c2c1	6	8	3	7	32	0
Cc1cc(=O)[nH]c(SCC(=O)Nc2ccc(S(N)(=O)=O)cc2)n1	.	52*	-5	-20	9	0
O=c1[nH][nH]c2c([N+](=O)[O-])ccc(F)c12	.	66*	1	-9	-1	0
O=S(=O)(c1ccccc1)N1C[C@@H]2N[C@H](C1)C2c1ccc(-c2ccccc2)cc1 (stereo not given in full)	.	-2	-2	73*!	-2	0
CCOc1ccc(-c2nnc(SCC(=O)N3CCN(c4ccccc4)CC3)o2)cc1	11	1	-7	-10	0	0
CC(C)[n+]1ccn(C2=C([O-])c3ccccc3C(=O)/C2=N\S(=O)(=O)c2ccccc2)c1	.	35*	0	-4	-5	6
COc1ccc(-c2ccc(C3[C@H]4CNC[C@@H]3N4Cc3cc(OC)cc(OC)c3)cc2)cc1 (stereo not given in full)	.	1	-2	42	15	0
O=C(C[C@@H]1C=C[C@H](NS(=O)(=O)c2cccc(F)c2)[C@@H](CO)O1)NCc1ccc2c(c1)OCO2	-1	-2	0	-12	9	0
CC(C)NC(=O)Nc1cccc2c1O[C@H](CN(C)C)[C@@H](C)CN(C)C2=O	.	.	.	.	.	0
CO[C@@H]1CN(C)C(=O)c2cc(NC(C)=O)ccc2OC[C@@H](C)N(CC2CC2)C[C@H]1C	3	6	-1	-9	-2	1
SMILES	RAD54 inh	CASP6 VEID inh	AF4-AF9 inh	RAD52 inh	S100A4 MyoIIA	XiGFP reactiv
Oc1ccc(/C=N/Nc2ccc(Cl)nn2)c(O)c1O	-9	48*	0	-18	-2	0
CCCc1cn(CC[C@@H]2CC[C@H](NS(=O)(=O)c3ccccc3Cl)[C@@H](CO)O2)nn1	-2	-3	0	0	97*	0
COc1ccc(N2C(=O)[C@@H]3[C@H](C2=O)[C@H]2c4ccccc4C=CN2[C@@H]3C(C)=O)cc1	-7	84*	-1	-33	-8	0
Cc1cnc(C)c(N2CCN(Cc3nc(-c4ccc(C)o4)oc3C)CC2)n1	.	1	5	-21	5	0
CCN1/C(=C/c2ccc3cc(C)ccc3[n+]2CC)Sc2ccccc21	.	1	17	i	-32	448*
O=C(Nc1ccc(F)cc1)N1CCCCN2[C@H](CO)[C@H](c3ccc(-c4ccccc4F)cc3)[C@H]2C1	6	-1	11	60*	-44	.
CN(CCCS(=O)(=O)[O-])c1ccc(/C=C/c2ccc3ccccc3[n+]2C)cc1	-6	-1	-3	-27	-19	0
CCNC(=O)/C(C#N)=C/c1c(N2CCN(c3ccccc3)CC2)nc2c(C)cccn2c1=O	-7	3	2	-19	-9	0
CN(C)c1ccc(/C=C/c2ccc3c4ccccc4ccc3[n+]2-c2ccccc2)cc1	74*	38*	94*	45	156*	0
